High-throughput results from PubChem BioAssay.
LANA-H2B inh = blocks KSHV LANA binding to histone H2A/H2B; inhibition, % (concentration not given with the values); AID 2629; cell-free LANA-H2A/H2B peptide, fluorescence polarization; Q9QR71; 320,000 tested, 0.6% active; in the data active means inhibition mostly above about 10%, no sharp cut-off; inactive means mostly below about 6.7%
Runt-SMMHC FRET = inhibitors of human RUNX1 Runt domain binding to CBFb-SMMHC; Q01196+Q13951; Cerulean-Runt/Venus-CBFb-SMMHC FRET ratio 530/480, 1 h; inhibition, % at 20 µM; 220,000 tested, 0.74% active; AID 1434;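 active means mean inhibition across duplicate retests at 20 µM reaching about 50%, limit read from the data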;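 further: inhibitors lower the FRET ratio by blocking Runt binding to CBFb-SMMHC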
Runt-CBFb FRET = inhibitors of human RUNX1 Runt domain binding to CBFb | Q01196+Q13951 | Cerulean-Runt/Venus-CBFb FRET ratio 530/480, 1 h | inhibition, % at 20 µM | 220,000 tested, 0.46% active;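 active means inhibition over about 50% at 20 µM in the single-dose screen, limit read from the data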
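Assay system: Cerulean-tagged RUNX1 Runt domain (FRET donor) fusion protein / Amount: 100 nM each of Venus-CBFb and Cerulean-Runt domain / Medium: Tris buffer pH 7.5 with salts and BSA / Also added: Venus-CBFb 100 nM / Schedule: 1 h complex formation plus 1 h compound treatment, room temperature / Signal: FRET fluorescence / Read-out: loss of energy transfer signal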
HDAC3 inhib = human HDAC3 inhibition; O15379; recombinant HDAC3, fluorogenic peptide/trypsin coupled, fluorescence; inhibition, % at 8.3 µM; 320,000 tested, 0.15% active; in the data active means inhibition above about 26%, passing the limit was not always enough; inconclusive means no clear call, values can overlap the other calls
Target sequence (O15379 whole entry, looked up): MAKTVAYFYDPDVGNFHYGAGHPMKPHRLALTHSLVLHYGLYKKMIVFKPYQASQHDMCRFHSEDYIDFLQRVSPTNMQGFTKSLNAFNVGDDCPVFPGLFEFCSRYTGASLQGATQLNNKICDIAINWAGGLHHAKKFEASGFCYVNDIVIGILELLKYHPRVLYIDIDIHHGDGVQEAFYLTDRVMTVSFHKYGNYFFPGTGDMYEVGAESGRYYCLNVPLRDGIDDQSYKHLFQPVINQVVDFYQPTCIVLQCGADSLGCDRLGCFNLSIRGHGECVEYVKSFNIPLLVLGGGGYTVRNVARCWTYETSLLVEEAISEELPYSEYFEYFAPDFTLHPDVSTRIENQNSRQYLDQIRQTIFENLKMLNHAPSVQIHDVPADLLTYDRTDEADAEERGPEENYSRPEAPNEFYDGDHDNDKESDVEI
CaV13 FRET inh = Disruptors of the CACNA1D IQ motif to Ca2+-dependent inactivation inhibitor domain association, primary screening, Förster resonance energy transfer in intact living … | HEK cells, CFP/YFP FRET ICDI-IQ, plate reader, 10 min; percent FRET-ratio fall versus neutral wells | inhibition, % at 12.3 µM | 340,000 tested, 0.098% active | AID 743397;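 active means mean replicate inhibition of at least 30% and at least 1% of replicates passing that level; inconclusive means only one of the two criteria is met; inactive means neither criterion is met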
RanGTP-Imp inh = disruptors of Ran-importin-beta complex formation – biochemical, FRET, CFP-Ran, YFP-importin-beta, homogeneous, primary screen; cell-free CFP-Ran/YFP-importin-beta FRET ratio; inhibition, % (no concentration beside the values); 300,000 tested, 1.1% active; AID 2216;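 active means more than half of the replicate wells show a fall in the fluorescence ratio signal beyond about 16%, limit read from the data, passing the limit was not always enough; inconclusive means exactly half of the replicate wells pass the set limit; inactive means fewer than half of replicates pass the limit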
Each line names hits and unclear results; the compound was inactive in the other large screens; ! = a repeat was not active. An excerpt weighted towards active compounds, which were near 1.9% of everything screened.

O=C(c1cnn2ccccc12)N1CCN(C2CCCCC2)CC1	none
COc1ccc(Cl)cc1NC(=O)c1cc(-c2ccccc2O)n[nH]1	LANA-H2B inh 16
Cc1ccc2nc(N3CCN(S(=O)(=O)c4ccc5c(c4)OCCO5)CC3)c(C#N)cc2c1	none
N#CC(C(=O)NCc1ccccc1)c1nc2ccccc2nc1N1CCCC1 (stereo not given)	Runt-SMMHC FRET 66.2, RanGTP-Imp inh 35.5 (no result: CaV13 FRET inh)
CCOC(=O)COc1ccc(Br)cc1C1NC(=O)NC(C)=C1C(=O)NCc1ccccc1 (stereo not given)	LANA-H2B inh 67
CC(C)(C)OC(=O)Nc1ccc([C@H](NC(=O)OC(C)(C)C)C(=O)OC(C)(C)C)cc1	none (no result: Runt-SMMHC FRET, Runt-CBFb FRET, RanGTP-Imp inh)
Cn1cccc1/C=C1\SC(=O)N(CC(=O)Nc2ccc(Cl)cc2)C1=O	none
COCc1ccc(C(=O)N2CCCC(C(=O)c3ccc(Cl)cc3C)C2)o1 (stereo not given)	none (no result: Runt-SMMHC FRET, Runt-CBFb FRET)
O=C(c1cccs1)n1nc(-c2ccco2)nc1SCc1ccccc1	HDAC3 inhib 65
COc1ccccc1-c1ccc(=O)n(CC(=O)NCc2cccs2)n1	none
C/C(=N\NC(=O)C1(C)CC1(Br)Br)c1ccc(NC(=O)c2ccc(C)o2)cc1 (stereo not given)	none
OC1CCN(C(=S)Nc2ccc(Nc3ccccc3)cc2)CC1	none
O=C(CC1SC(N2CCOCC2)=NC1=O)Nc1ccc(Cl)cc1 (stereo not given)	none (no result: LANA-H2B inh, Runt-SMMHC FRET, Runt-CBFb FRET, HDAC3 inhib, RanGTP-Imp inh)
CC(=O)Nc1ccc(S(=O)(=O)N(C)CC(=O)N/N=C/c2cccs2)cc1	none (no result: Runt-SMMHC FRET, Runt-CBFb FRET)
Nc1nc(Cl)cc(Nc2ccccc2Cl)n1	none
CCC[C@H]1CN(c2ccccc2)C(=O)[C@@H]1CC(=O)Nc1ccccc1	none (no result: LANA-H2B inh, Runt-SMMHC FRET, Runt-CBFb FRET, HDAC3 inhib, RanGTP-Imp inh)
CCN1CCN(C(CNS(=O)(=O)c2ccc(OC)cc2)c2cccnc2)CC1 (stereo not given)	LANA-H2B inh 14.2 (no result: HDAC3 inhib)
Cc1ccccc1CN1CCN(CC(=O)NCc2ccccc2)CC1	LANA-H2B inh 21 (no result: Runt-SMMHC FRET, Runt-CBFb FRET)
C=CCC(CC=C)(C(=O)O)c1ccccc1	none
Nc1ccc2[nH]ncc2c1	Runt-SMMHC FRET 57, RanGTP-Imp inh inconclusive
Cc1ccc2nc(N/N=C/c3ccccc3C#N)nc(-c3ccccc3)c2c1	none
CC(=O)O[C@]1(C(C)=O)CC[C@H]2[C@@H]3C=C(Cl)C4=CC(=O)[C@@H]5C[C@@H]5[C@]4(C)[C@H]3CC[C@@]21C	LANA-H2B inh 15! (no result: Runt-SMMHC FRET, Runt-CBFb FRET)
CCCCC(CC)Cn1c(N)c(C#N)c2nc3ccccc3nc21 (stereo not given)	Runt-SMMHC FRET 100.8, RanGTP-Imp inh 49.3
CCN(CC)c1nc2ccccc2nc1C(C#N)C(=O)NCCCOC (stereo not given)	Runt-SMMHC FRET 61.3, Runt-CBFb FRET 67.0 (no result: RanGTP-Imp inh)
C=CCn1c(N)c(C(=O)NCC2CCCO2)c2nc3ccccc3nc21 (stereo not given)	RanGTP-Imp inh 106.7 (no result: CaV13 FRET inh)
Cc1ccc(C(=O)O)cc1[N+](=O)[O-]	none (no result: Runt-SMMHC FRET, Runt-CBFb FRET, CaV13 FRET inh, RanGTP-Imp inh)
Cc1cc(C(=O)N2CCCC2C(=O)O)c(C)o1 (stereo not given)	LANA-H2B inh 18
COc1ccc(CN2CNc3nc4ccccc4n3C2)cc1	LANA-H2B inh 22
Cc1ccc(/C=C/C(=O)Nc2cccnc2)o1	none
CN1CCCC1CCNc1ccc2c(=O)c3ccccc3oc2c1 (stereo not given)	RanGTP-Imp inh 49.2 (no result: Runt-SMMHC FRET, Runt-CBFb FRET)
Cc1nc(C(F)(F)F)ccc1C(=O)N1CCCC1(C)C(=O)NCC(C)C (stereo not given)	none (no result: LANA-H2B inh, Runt-SMMHC FRET, Runt-CBFb FRET, HDAC3 inhib, RanGTP-Imp inh)
Brc1cc2c(cc1-c1nc3ccccc3s1)OCO2	none (no result: Runt-SMMHC FRET, Runt-CBFb FRET)
Cc1c(CNCc2cccs2)c(C(=O)O)c(C)n1Cc1ccccc1	none
C[N+](C)(C)CCCC(=O)c1ccc2c(c1)OCO2	none
COC(=O)c1noc(C)c1-c1ccnn1C(=O)c1ccc(C)cc1	RanGTP-Imp inh 11.7
CCN1C(=C(C#N)C#N)C=Cc2cc(C)ccc21	Runt-SMMHC FRET 76.7, RanGTP-Imp inh 52.3
CC(C)(Cc1ccccc1)NC(=O)C(=O)c1cn(CC(=O)N2CCOCC2)c2ccccc12	LANA-H2B inh 38.5 (no result: Runt-SMMHC FRET, Runt-CBFb FRET)
